{
  "source": "paper PMC5900865",
  "about": "(Clinical Pharmacology in Drug Development, 2017)",
  "key": {"[1]": {"test_system": "elderly adult men and women", "assay": "Study 2 safety evaluation", "assay_type": "in vivo, human", "conditions": "elderly population, single dose of 10 mg", "procedure,_shortened": "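Elderly Japanese adults aged 65–85 (10 men, 10 women) were randomized 4:1, double-blind, to one oral 10 mg dose or placebo. Dosing was fasted, in the morning of day 1. Participants stayed on site days 1–5 and were discharged day 6. AEs, weight, vital signs, 12-lead ECG and haematology, chemistry, coagulation and urinalysis were recorded. TEAE incidence and intensity were compared with placebo.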"}, "healthy adult men [2]": {"test_system": "healthy adult men", "assay": "Study 1A safety evaluation", "assay_type": "in vivo, human", "procedure,_shortened": "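Randomized, double-blind, placebo-controlled study in healthy Japanese men. Single oral doses rose from 2.5 to 40 mg, doubling over 5 cohorts of 9 (2:1 drug:placebo). Each escalation followed review of safety data to day 5 and PK data to 48 h. AEs, body weight, vital signs, 12-lead ECG and haematology, chemistry, coagulation and urinalysis were recorded. TEAE incidence, intensity and drug relationship were compared with placebo.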"}, "healthy Japanese adults": {"test_system": "healthy Japanese adults", "assay": "Safety evaluation across all 3 studies", "assay_type": "in vivo, human", "conditions": "any of the studies"}, "CYP2A6": {"test_system": "CYP2A6", "conditions": "cited from earlier work"}, "[3]": {"assay": "Study 3 food-effect pharmacokinetics", "assay_type": "in vivo, human", "procedure,_shortened": "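Open-label two-period crossover in healthy men given 10 mg orally on days 1 and 15, fasted or fed. Fasted dosing followed ≥10 h fasting, with water. Fed dosing came within 10 min after a high-fat breakfast (≥900 kcal, ≥35% fat) eaten within 20 min. Plasma was sampled predose to 168 h; urine was pooled to 168 h. Log-transformed Cmax/AUC were analysed by ANOVA with 90% CI of back-transformed LS mean ratios. Tmax used Wilcoxon signed-rank.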"}, "[4]": {"assay": "Study 1A single-rising-dose pharmacokinetics", "assay_type": "in vivo, human", "conditions": "for Tmax / half-life / AUC(0-inf) / Cmax: human, plasma; for CL/F / Fe0–48, cumulative excretion ratio (% of dose): fasted, men; for Fe0–48, cumulative excretion ratio (% of dose): urine 0 to 48 hours", "procedure,_shortened": "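Healthy men received single oral doses of 2.5–40 mg. The 2.5 mg cohort was redosed fed (30 min post-breakfast) on day 15 after a 14-day washout. EDTA plasma was sampled predose and 1–216 h postdose; urine was pooled at 0–6, 6–12, 12–24 and 24–48 h. Samples were stored at ≤ −20 °C, liquid–liquid extracted and assayed by HPLC-MS/MS. Parameters came from noncompartmental analysis.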"}, "CYP1A2": {"test_system": "CYP1A2", "conditions": "cited from earlier work"}, "CYP3A4/5": {"test_system": "CYP3A4/5", "conditions": "cited from earlier work"}, "[5]": {"assay": "Study 2 single-dose pharmacokinetics in elderly adults", "assay_type": "in vivo, human", "conditions": "for AUC(0-inf) / Cmax / Tmax: human, plasma, oral, 10 mg; for T1/2 / Fe0–120, fraction excreted: single 10 mg; for T1/2: fasted; for Fe0–120, fraction excreted: urine 0 to 120 hours", "procedure,_shortened": "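Elderly men and women (65–85 y) received a single oral 10 mg dose, fasted, in the morning. Plasma vortioxetine and metabolites were assayed by HPLC-MS/MS after liquid–liquid extraction. Urine was pooled predose and at 24-h intervals to 120 h. Parameters came from noncompartmental analysis. Below-LLOQ concentrations were entered as zero in means. Tmax is median (min–max).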"}, "CYP2C19": {"test_system": "CYP2C19", "conditions": "cited from earlier work"}, "healthy adult men [6]": {"test_system": "healthy adult men", "assay": "Study 3 safety evaluation", "assay_type": "in vivo, human", "conditions": "single 10 mg"}, "[7]": {"test_system": "healthy adult men and women", "assay": "Study 1B safety evaluation", "assay_type": "in vivo, human", "procedure,_shortened": "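Double-blind, placebo-controlled (2:1) multiple-dose study. Men received 5, 10 or 20 mg and women 5 or 10 mg, oral and fed, daily on days 1–12. Women were dosed only after that dose was assessed in men. Participants were discharged day 17, with post-study exam day 20. AEs, weight, vitals, 12-lead ECG and clinical labs were recorded. TEAE incidence, intensity and drug relationship were assessed by dose and sex versus placebo.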"}, "CYP2E1": {"test_system": "CYP2E1", "conditions": "cited from earlier work"}, "[8]": {"conditions": "single 2.5 mg, n = 5, mean (SD)"}, "[9]": {"conditions": "elderly women, n = 7, mean (SD)"}},
  "data": [
    {"smiles": "Cc1ccc(Sc2ccccc2N2CCNCC2)c(C)c1", "note": "[Vortioxetine, 1‐[2‐(2,4‐dimethylphenylsulfanyl)phenyl]piperazine]", "values": [
      {"measurement": "safety and tolerability", "setting": "[1]", "value": "safe and tolerated"},
      {"measurement": "tolerated single dose", "setting": "healthy adult men [2]; healthy men", "value": "up to 20 mg"},
      {"measurement": "AEs reported", "setting": "healthy adult men [2]; single 40‐mg dose group", "value": "Seven AEs"},
      {"measurement": "deaths or serious AEs", "setting": "healthy Japanese adults", "value": "no deaths or serious AEs leading to trial discontinuation were observed"},
      {"measurement": "inhibitory or inducing effect in vitro", "setting": "CYP2A6", "value": "No inhibitory or inducing effect"},
      {"measurement": "Tmax", "setting": "[3]; male, human, plasma, oral, 10 mg", "value": 12, "unit": "h"},
      {"measurement": "90%CIs for the LS mean ratios of Cmax and AUC (fed vs fasted)", "setting": "[3]; single 10 mg, no‐effect boundary 90%CI, 0.8–1.25", "value": "within the no‐effect boundary"},
      {"measurement": "Tmax", "setting": "[4]; both, po", "value": "6 to 13", "unit": "h"},
      {"measurement": "half-life", "setting": "[4]; male, oral", "value": "50 to 70", "unit": "h"},
      {"measurement": "AUC(0-inf)", "setting": "[4]; male, oral, 2.5 mg", "value": 56.5, "unit": "ng·h/mL"},
      {"measurement": "Cmax", "setting": "[4]; male, oral, 2.5 mg", "value": 0.8, "unit": "ng/mL"},
      {"measurement": "Tmax", "setting": "[4]; male, oral, 2.5 mg", "value": 10, "unit": "h"},
      {"measurement": "AUC(0-inf)", "setting": "[4]; male, oral, 5 mg", "value": 188, "unit": "ng·h/mL"},
      {"measurement": "Cmax", "setting": "[4]; male, oral, 5 mg", "value": 1.9, "unit": "ng/mL"},
      {"measurement": "Tmax", "setting": "[4]; male, oral, 5 mg", "value": 10, "unit": "h"},
      {"measurement": "half-life", "setting": "[4]; male, oral, 5 mg", "value": 69.4, "unit": "h"},
      {"measurement": "AUC(0-inf)", "setting": "[4]; male, oral, 10 mg", "value": 348, "unit": "ng·h/mL"},
      {"measurement": "Cmax", "setting": "[4]; male, oral, 10 mg", "value": 3.5, "unit": "ng/mL"},
      {"measurement": "Tmax", "setting": "[4]; male, oral, 10 mg", "value": 10, "unit": "h"},
      {"measurement": "half-life", "setting": "[4]; male, oral, 10 mg", "value": 66, "unit": "h"},
      {"measurement": "AUC(0-inf)", "setting": "[4]; male, oral, 20 mg", "value": 560, "unit": "ng·h/mL"},
      {"measurement": "Cmax", "setting": "[4]; male, oral, 20 mg", "value": 7.7, "unit": "ng/mL"},
      {"measurement": "Tmax", "setting": "[4]; male, oral, 20 mg", "value": 9, "unit": "h"},
      {"measurement": "AUC(0-inf)", "setting": "[4]; male, oral, 40 mg", "value": 1310, "unit": "ng·h/mL"},
      {"measurement": "Cmax", "setting": "[4]; male, oral, 40 mg", "value": 19.4, "unit": "ng/mL"},
      {"measurement": "Tmax", "setting": "[4]; male, oral, 40 mg", "value": 6.3, "unit": "h"},
      {"measurement": "CL/F", "setting": "[4]; [8]", "value": "50 (20) L/h"},
      {"measurement": "CL/F", "setting": "[4]; single 5 mg, n = 6, mean (SD)", "value": "29.6 (10.3) L/h"},
      {"measurement": "CL/F", "setting": "[4]; single 10 mg, n = 6, mean (SD)", "value": "35.2 (19.2) L/h"},
      {"measurement": "CL/F", "setting": "[4]; single 20 mg, n = 6, mean (SD)", "value": "41.4 (17.6) L/h"},
      {"measurement": "CL/F", "setting": "[4]; single 40 mg, n = 4, mean (SD)", "value": "34.0 (13.1) L/h"},
      {"measurement": "Fe0–48, cumulative excretion ratio (% of dose)", "setting": "[4]; [8]", "value": "0.0 (0.0) %"},
      {"measurement": "Fe0–48, cumulative excretion ratio (% of dose)", "setting": "[4]; single 5 mg, n = 6, mean (SD)", "value": "0.0 (0.0) %"},
      {"measurement": "Fe0–48, cumulative excretion ratio (% of dose)", "setting": "[4]; single 10 mg, n = 6, mean (SD)", "value": "0.007 (0.018) %"},
      {"measurement": "Fe0–48, cumulative excretion ratio (% of dose)", "setting": "[4]; single 20 mg, n = 6, mean (SD)", "value": "0.023 (0.023) %"},
      {"measurement": "Fe0–48, cumulative excretion ratio (% of dose)", "setting": "[4]; single 40 mg, n = 4, mean (SD)", "value": "0.034 (0.017) %"},
      {"measurement": "inhibitory or inducing effect in vitro", "setting": "CYP1A2", "value": "No inhibitory or inducing effect"},
      {"measurement": "inhibitory or inducing effect in vitro", "setting": "CYP3A4/5", "value": "No inhibitory or inducing effect"},
      {"measurement": "AUC(0-inf)", "setting": "[5]; female", "value": 305, "unit": "ng·h/mL"},
      {"measurement": "Cmax", "setting": "[5]; female", "value": 4.6, "unit": "ng/mL"},
      {"measurement": "Tmax", "setting": "[5]; female", "value": 6, "unit": "h"},
      {"measurement": "AUC(0-inf)", "setting": "[5]; male", "value": 378, "unit": "ng·h/mL"},
      {"measurement": "Cmax", "setting": "[5]; male", "value": 4.2, "unit": "ng/mL"},
      {"measurement": "Tmax", "setting": "[5]; male", "value": 6, "unit": "h"},
      {"measurement": "T1/2", "setting": "[5]; elderly men, n = 8, mean (SD)", "value": "85.2 (29.8) h"},
      {"measurement": "T1/2", "setting": "[5]; [9]", "value": "63.5 (10.7) h"},
      {"measurement": "Fe0–120, fraction excreted", "setting": "[5]; elderly men, n = 8, mean (SD)", "value": "0.0 (0.0) %"},
      {"measurement": "Fe0–120, fraction excreted", "setting": "[5]; [9]", "value": "0.0 (0.0) %"},
      {"measurement": "inhibitory or inducing effect in vitro", "setting": "CYP2C19", "value": "No inhibitory or inducing effect"},
      {"measurement": "safety profiles, fasted vs fed", "setting": "healthy adult men [6]", "value": "no significant differences in safety profiles"},
      {"measurement": "tolerated multiple dose", "setting": "[7]; healthy men", "value": "up to 20 mg"},
      {"measurement": "tolerated multiple dose", "setting": "[7]; healthy women", "value": "≤ 10", "unit": "mg"},
      {"measurement": "intensity of TEAEs", "setting": "[7]; multiple doses, all groups", "value": "all TEAEs were mild in intensity"},
      {"measurement": "inhibitory or inducing effect in vitro", "setting": "CYP2E1", "value": "No inhibitory or inducing effect"}
    ]}
  ]
}
